Reference: ChEMBL document CHEMBL3272285, “A potential amphetamine antagonist, adamantanamine derivative of fluphenazine” (J Med Chem, 1976)

What was measured:
[1] = system: Rattus norvegicus; assay: Toxicity in Sprague-Dawley rat assessed as shock avoidance response at 70 mg/kg, sc on day 4 relative to d-amphetamine; assay type: organism-based; set-up: dose 70 mg/kg, route subcutaneous; settings: in vivo
[2] = system: Rattus norvegicus; assay: Toxicity in Sprague-Dawley rat assessed as shock avoidance response at 70 mg/kg, sc on day 1 relative to d-amphetamine; assay type: organism-based; set-up: dose 70 mg/kg, route subcutaneous; settings: in vivo
[3] = system: Rattus norvegicus; assay: Toxicity in Sprague-Dawley rat assessed as sedation effect at 70 mg/kg, sc for 2 days; assay type: organism-based; set-up: dose 70 mg/kg, route subcutaneous; settings: in vivo, 48 h
[4] = system: Rattus norvegicus; assay: Toxicity in Sprague-Dawley rat assessed as spontaneous locomotor activity at 70 mg/kg, sc on day 4 relative to control; assay type: organism-based; set-up: dose 70 mg/kg, route subcutaneous; settings: in vivo
[5] = system: Rattus norvegicus; assay: Inhibition of d-amphetamine-induced increase spontaneous locomotor activity in Sprague-Dawley rat at 70 mg/kg, sc on day 7, drug administered prior to 2 mg/kg d-amphetamine challenge on 1,2,4 and 7th day relative to control; assay type: functional; set-up: scale not given: the % may be the effect or the level left
Summary of the method: (§1)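 After the initial drug injections, with a sesame oil vehicle group as control, rats got 2 mg/kg d-amphetamine in saline on days 1, 2, 4 and 7. Motor activity was recorded with an electronic motility meter for 30 min immediately after each amphetamine dose, at the same time of day. Counts are expressed as % of the vehicle control group.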

[6] = system: Rattus norvegicus; assay: Toxicity in Sprague-Dawley rat assessed as spontaneous locomotor activity at 70 mg/kg, sc on day 7 relative to control; assay type: organism-based; set-up: dose 70 mg/kg, route subcutaneous; settings: in vivo
[7] = system: Rattus norvegicus; assay: Inhibition of d-amphetamine-induced increase spontaneous locomotor activity in Sprague-Dawley rat at 70 mg/kg, sc on day 4, drug administered prior to 2 mg/kg d-amphetamine challenge on 1,2,4 and 7th day relative to control; assay type: functional; set-up: scale not given: the % may be the effect or the level left; summary of the method: as §1
[8] = system: Rattus norvegicus; assay: Inhibition of d-amphetamine-induced increase spontaneous locomotor activity in Sprague-Dawley rat at 70 mg/kg, sc on day 2, drug administered prior to 2 mg/kg d-amphetamine challenge on 1,2,4 and 7th day relative to control; assay type: functional; set-up: scale not given: the % may be the effect or the level left; summary of the method: as §1
[9] = system: Rattus norvegicus; assay: Inhibition of d-amphetamine-induced increase shock avoidance response in Sprague-Dawley rat at 70 mg/kg, sc on day 2, drug administered prior to 2 mg/kg d-amphetamine challenge on 1,2,4 and 7th day relative to control; assay type: functional; set-up: scale not given: the % may be the effect or the level left
Summary of the method: (§2)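 Rats were pretreated sc with 0.1 mmol of the dihydrochloride 1, 2, 4 or 7 days before 2 mg/kg d-amphetamine sulfate, in groups of five. Each was placed in a shuttle box 30 min after amphetamine and ran one session. Light and tone came on a variable interval 60-s schedule, with shock 5 s later; a trial ended without response 30 s after shock onset. Avoidances over 50 trials were scored as % of an amphetamine-only control group.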

[10] = system: Rattus norvegicus; assay: Toxicity in Sprague-Dawley rat assessed as shock avoidance response at 70 mg/kg, sc on day 7 relative to d-amphetamine; assay type: organism-based; set-up: dose 70 mg/kg, route subcutaneous; settings: in vivo
[11] = system: Rattus norvegicus; assay: Inhibition of d-amphetamine-induced increase shock avoidance response in Sprague-Dawley rat at 70 mg/kg, sc on day 7, drug administered prior to 2 mg/kg d-amphetamine challenge on 1,2,4 and 7th day relative to control; assay type: functional; set-up: scale not given: the % may be the effect or the level left; summary of the method: as §2
[12] = system: Rattus norvegicus; assay: Inhibition of d-amphetamine-induced increase shock avoidance response in Sprague-Dawley rat at 70 mg/kg, sc on day 1, drug administered prior to 2 mg/kg d-amphetamine challenge on 1,2,4 and 7th day relative to control; assay type: functional; set-up: scale not given: the % may be the effect or the level left; summary of the method: as §2
[13] = system: Rattus norvegicus; assay: Toxicity in Sprague-Dawley rat assessed as spontaneous locomotor activity at 70 mg/kg, sc on day 1 relative to control; assay type: organism-based; set-up: dose 70 mg/kg, route subcutaneous; settings: in vivo
[14] = system: Rattus norvegicus; assay: Inhibition of d-amphetamine-induced increase spontaneous locomotor activity in Sprague-Dawley rat at 70 mg/kg, sc on day 1, drug administered prior to 2 mg/kg d-amphetamine challenge on 1,2,4 and 7th day relative to control; assay type: functional; set-up: scale not given: the % may be the effect or the level left; summary of the method: as §1
[15] = system: Rattus norvegicus; assay: Toxicity in Sprague-Dawley rat assessed as shock avoidance response at 70 mg/kg, sc on day 2 relative to d-amphetamine; assay type: organism-based; set-up: dose 70 mg/kg, route subcutaneous; settings: in vivo
[16] = system: Rattus norvegicus; assay: Inhibition of d-amphetamine-induced increase shock avoidance response in Sprague-Dawley rat at 70 mg/kg, sc on day 4, drug administered prior to 2 mg/kg d-amphetamine challenge on 1,2,4 and 7th day relative to control; assay type: functional; set-up: scale not given: the % may be the effect or the level left; summary of the method: as §2
[17] = system: Rattus norvegicus; assay: Toxicity in Sprague-Dawley rat assessed as spontaneous locomotor activity at 70 mg/kg, sc on day 2 relative to control; assay type: organism-based; set-up: dose 70 mg/kg, route subcutaneous; settings: in vivo

Q: With `Cl.O=C(NC12CC3CC(CC(C3)C1)C2)OCCN1CCN(CCCN2c3ccccc3Sc3ccc(C(F)(F)F)cc32)CC1` as the molecule, how does the Activity [1] read?
A: The Activity was 90.9%.

Q: And the Activity [2]?
A: The Activity was 71.5%.

Q: And the Activity [3]?
A: The Activity was “Toxic”.

Q: And the Activity [4]?
A: Its Activity is 29.6%.

Q: What about the Activity [5] of the same molecule?
A: Its Activity is 101.2%.

Q: And the Activity [6]?
A: Its Activity is 26.6%.

Q: What about the Activity [7] of the same molecule?
A: Its Activity is 71.2%.

Q: And the Activity [8]?
A: The Activity was 51.9%.

Q: And the Activity [9]?
A: The Activity was 47%.

Q: What about the Activity [10] of the same molecule?
A: The Activity was 72%.

Q: What about the Activity [11] of the same molecule?
A: The Activity was 92.5%.

Q: And the Activity [12]?
A: Its Activity is 16.7%.

Q: And the Activity [13]?
A: The Activity was 52.8%.

Q: And the Activity [14]?
A: The Activity was 55.7%.

Q: And the Activity [15]?
A: The Activity was 82.2%.

Q: And the Activity [16]?
A: Its Activity is 61.8%.

Q: And the Activity [17]?
A: The Activity was 47.8%.
